Published values collected from several papers.
Each line is one published result; the experiments were not run side by side.
Target: Sodium-dependent noradrenaline transporter (SLC6A2, Homo sapiens, UniProt P23975)

`Nc1ccc(-c2ccncc2)cc1NC(=O)N1CCCC1` gave an inhibition of 15% (cell-free assay; 10 µM).
The inhibition of `N#Cc1cc(Cn2c(N3CCCC3)nc3ccccc32)ccc1F` is reported as 39.4% (ligand displacement; 10 µM).
For `CCN(CC)c1ccc(C2Nc3ccc(C(=O)c4ccccc4)cc3NC3=C2C(=O)CC(C)(C)C3)cc1` (stereo not drawn), the inhibition was 51% (ligand displacement; radioligand; 10 µM).
`Clc1ccc(C(c2ccc(Cl)cc2)c2nnnn2CCCN2CCC(CCCc3ccccc3)CC2)cc1` gave an inhibition of 10.8% (transporter uptake; inhibitor; HEK293; 1 µM).
`COc1cc(NC(C)=O)c(Cl)cc1C(=O)Nc1nccs1` gave an inhibition of 1.8% (cell-free assay; 10 µM).
`COc1ccc(-n2nc(OCCCN3CCCCC3)ccc2=O)cc1` gave an inhibition of 18.5% (ligand displacement; 1 µM).
The inhibition of `c1ccc(C2CCN(CCCCn3nnnc3C(c3ccccc3)c3ccccc3)CC2)cc1` is reported as 66.3% (transporter uptake; inhibitor; HEK293; 1 µM).
The inhibition of `O[C@@H]1[C@H](O)[C@@H]2C[C@@H]2[C@H]1n1cnc2c(NCCc3ccccc3)nc(C#Cc3ccccc3Cl)nc21` is reported as 24% (ligand displacement; radioligand; 10 µM).
With `c1ccc(CCCC2CCN(CCCCn3nnnc3C(c3ccccc3)c3ccccc3)CC2)cc1` the inhibition was 73.9% (transporter uptake; inhibitor; HEK293; 1 µM).
`Ic1cccc2cnccc12` has an inhibition of 44% (ligand displacement; radioligand; 10 µM).
`Clc1ccc(C(c2ccc(Cl)cc2)c2nnnn2CCCCN2CCC(Cc3ccccc3)CC2)cc1` gave an inhibition of 68.8% (transporter uptake; inhibitor; HEK293; 1 µM).
With `O[C@@H]1[C@H](O)[C@@H]2C[C@@H]2[C@H]1n1cnc2c(NCc3cccc(Cl)c3)nc(C#Cc3ccccc3)nc21` the inhibition was 34% (ligand displacement; radioligand; 10 µM).
